Source: ChEMBL document CHEMBL3763086, “Salicylanilide N-monosubstituted carbamates: Synthesis and in vitro antimicrobial activity” (2016)
Converted amounts (≈) assume the structure as drawn.

Key:
Assay type in all cases: functional
[1] = system: Trichophyton mentagrophytes; experiment: Antifungal activity against Trichophyton mentagrophytes 445 after 72 hrs by microbroth dilution method; conditions: Trichophyton mentagrophytes, 445, 72 h
Staphylococcus aureus [2] = experiment: Antibacterial activity against Staphylococcus aureus CCM 4516/08 after 24 hrs by microbroth dilution method; conditions: CCM 4516/08, 24 h
How it was run: (§1)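 Microbroth dilution modified per M07-A07 in Mueller-Hinton broth, pH 7.4 (±0.2). Inoculum in sterile water adjusted to 0.5 McFarland. MIC taken as growth reduction of at least 90% (IC90) versus control, read visually and at 540 nm after 24 and 48 h incubation in the dark.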

Escherichia coli [3] = experiment: Antibacterial activity against Escherichia coli CCM 4517 after 24 hrs by microbroth dilution method; conditions: CCM 4517, 24 h; how it was run: as §1
Klebsiella pneumoniae [4] = experiment: Antibacterial activity against ESBL-positive Klebsiella pneumoniae J 14368/08 after 24 hrs by microbroth dilution method; conditions: J 14368/08, 24 h; how it was run: as §1
Enterococcus sp. [5] = experiment: Antibacterial activity against Enterococcus sp. J 14365/08 after 24 hrs by microbroth dilution method; conditions: J 14365/08, 24 h; how it was run: as §1
Nakaseomyces glabratus [6] = experiment: Antifungal activity against Candida glabrata 20/I after 24 hrs by microbroth dilution method
Lichtheimia corymbifera [7] = experiment: Antifungal activity against Absidia corymbifera 272 after 24 hrs by microbroth dilution method; conditions: Lichtheimia corymbifera, 272, 24 h
[8] = system: Trichophyton mentagrophytes; experiment: Antifungal activity against Trichophyton mentagrophytes 445 after 120 hrs by microbroth dilution method; conditions: Trichophyton mentagrophytes, 445, 120 h
Nakaseomyces glabratus [9] = experiment: Antifungal activity against Candida glabrata 20/I after 48 hrs by microbroth dilution method
Enterococcus sp. [10] = experiment: Antibacterial activity against Enterococcus sp. J 14365/08 after 48 hrs by microbroth dilution method; conditions: J 14365/08, 48 h; how it was run: as §1
Trichosporon asahii [11] = experiment: Antifungal activity against Trichosporon asahii 1188 after 48 hrs by microbroth dilution method; conditions: Trichosporon asahii, 1188, 48 h
Staphylococcus aureus [12] = experiment: Antibacterial activity against Staphylococcus aureus CCM 4516/08 after 48 hrs by microbroth dilution method; conditions: CCM 4516/08, 48 h
How it was run: (§2)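 Microdilution broth method modified after M07-A07 in Mueller-Hinton broth adjusted to pH 7.4 (±0.2). Inoculum prepared in sterile water to 0.5 McFarland (1.5 × 10^8 CFU/mL). MIC taken as growth reduction versus control (IC95 per table header), read visually and spectrophotometrically at 540 nm after 24 and 48 h incubation in the dark.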

Klebsiella pneumoniae [13] = experiment: Antibacterial activity against Klebsiella pneumoniae D 11750/08 after 24 hrs by microbroth dilution method; conditions: D 11750/08, 24 h; how it was run: as §1
Staphylococcus aureus [14] = experiment: Antibacterial activity against methicillin-resistant Staphylococcus aureus H 5996/08 after 48 hrs by microbroth dilution method; conditions: H 5996/08, 48 h; how it was run: as §2
Trichosporon asahii [15] = experiment: Antifungal activity against Trichosporon asahii 1188 after 24 hrs by microbroth dilution method; conditions: Trichosporon asahii, 1188, 24 h
Staphylococcus aureus [16] = experiment: Antibacterial activity against methicillin-resistant Staphylococcus aureus H 5996/08 after 24 hrs by microbroth dilution method; conditions: H 5996/08, 24 h; how it was run: as §2
Pichia kudriavzevii [17] = experiment: Antifungal activity against Candida krusei E28 after 48 hrs by microbroth dilution method; conditions: E28, 48 h
Lichtheimia corymbifera [18] = experiment: Antifungal activity against Absidia corymbifera 272 after 48 hrs by microbroth dilution method; conditions: Lichtheimia corymbifera, 272, 48 h
Candida tropicalis [19] = experiment: Antifungal activity against Candida tropicalis 156 after 24 hrs by microbroth dilution method; conditions: Candida tropicalis, 156, 24 h
Klebsiella pneumoniae [20] = experiment: Antibacterial activity against ESBL-positive Klebsiella pneumoniae J 14368/08 after 48 hrs by microbroth dilution method; conditions: J 14368/08, 48 h; how it was run: as §1
Escherichia coli [21] = experiment: Antibacterial activity against Escherichia coli CCM 4517 after 48 hrs by microbroth dilution method; conditions: CCM 4517, 48 h; how it was run: as §1
Candida albicans [22] = experiment: Antifungal activity against Candida albicans ATCC 44859 after 48 hrs by microbroth dilution method; conditions: ATCC 44859, 48 h
Klebsiella pneumoniae [23] = experiment: Antibacterial activity against Klebsiella pneumoniae D 11750/08 after 48 hrs by microbroth dilution method; conditions: D 11750/08, 48 h; how it was run: as §1
[24] = system: Staphylococcus epidermidis; experiment: Antibacterial activity against Staphylococcus epidermidis H 6966/08 after 24 hrs by microbroth dilution method; conditions: H 6966/08, 24 h; how it was run: as §1
Candida albicans [25] = experiment: Antifungal activity against Candida albicans ATCC 44859 after 24 hrs by microbroth dilution method; conditions: ATCC 44859, 24 h
Candida tropicalis [26] = experiment: Antifungal activity against Candida tropicalis 156 after 48 hrs by microbroth dilution method; conditions: Candida tropicalis, 156, 48 h
Pichia kudriavzevii [27] = experiment: Antifungal activity against Candida krusei E28 after 24 hrs by microbroth dilution method; conditions: E28, 24 h
[28] = system: Staphylococcus epidermidis; experiment: Antibacterial activity against Staphylococcus epidermidis H 6966/08 after 48 hrs by microbroth dilution method; conditions: H 6966/08, 48 h; how it was run: as §1

| SMILES | MIC [1] [µM] | MIC (Staphylococcus aureus [2]) [µM] | MIC (Escherichia coli [3]) [µM] | MIC (Klebsiella pneumoniae [4]) [µM] | MIC (Enterococcus sp. [5]) [µM] | MIC (Nakaseomyces glabratus [6]) [µM] | MIC (Lichtheimia corymbifera [7]) [µM] | MIC [8] [µM] | MIC (Nakaseomyces glabratus [9]) [µM] | MIC (Enterococcus sp. [10]) [µM] | MIC (Trichosporon asahii [11]) [µM] | MIC (Staphylococcus aureus [12]) [µM] | MIC (Klebsiella pneumoniae [13]) [µM] | MIC (Staphylococcus aureus [14]) [µM] | MIC (Trichosporon asahii [15]) [µM] | MIC (Staphylococcus aureus [16]) [µM] | MIC (Pichia kudriavzevii [17]) [µM] | MIC (Lichtheimia corymbifera [18]) [µM] | MIC (Candida tropicalis [19]) [µM] | MIC (Klebsiella pneumoniae [20]) [µM] | further results |
| --- | --- | --- | --- | --- | --- | --- | --- | --- | --- | --- | --- | --- | --- | --- | --- | --- | --- | --- | --- | --- | --- |
| O=C(NC1CCCCC1)Oc1ccc(Cl)cc1C(=O)Nc1ccc(Br)cc1 | 1.95 (≈ 0.881 µg/mL) | ≤ 0.49 | > 500 | > 500 | 500 (≈ 226 µg/mL) | > 125 | > 125 | 1.95 (≈ 0.881 µg/mL) | > 125 | 500 (≈ 226 µg/mL) | 62.5 (≈ 28.2 µg/mL) | 0.98 (≈ 0.443 µg/mL) | > 500 | 1.95 (≈ 0.881 µg/mL) | 62.5 (≈ 28.2 µg/mL) | ≤ 0.49 | > 125 | > 125 | > 125 | > 500 | MIC (Escherichia coli [21]): > 500 µM; MIC (Candida albicans [22]): > 125 µM; MIC (Klebsiella pneumoniae [23]): > 500 µM; MIC [24]: ≤ 0.49 µM; MIC (Candida albicans [25]): > 125 µM; MIC (Candida tropicalis [26]): > 125 µM; MIC (Pichia kudriavzevii [27]): > 125 µM; MIC [28]: 0.98 µM (≈ 0.443 µg/mL) |
| O=C(NCCc1ccccc1)Oc1ccc(Cl)cc1C(=O)Nc1ccc(Br)cc1 | 3.9 (≈ 1.85 µg/mL) | ≤ 0.49 | > 500 | > 500 | > 500 | 125 (≈ 59.2 µg/mL) | 125 (≈ 59.2 µg/mL) | 3.9 (≈ 1.85 µg/mL) | 125 (≈ 59.2 µg/mL) | > 500 | 62.5 (≈ 29.6 µg/mL) | 1.95 (≈ 0.924 µg/mL) | > 500 | 1.95 (≈ 0.924 µg/mL) | 62.5 (≈ 29.6 µg/mL) | 0.98 (≈ 0.464 µg/mL) | > 125 | 125 (≈ 59.2 µg/mL) | > 125 | > 500 | MIC (Escherichia coli [21]): > 500 µM; MIC (Candida albicans [22]): > 125 µM; MIC (Klebsiella pneumoniae [23]): > 500 µM; MIC [24]: ≤ 0.49 µM; MIC (Candida albicans [25]): > 125 µM; MIC (Candida tropicalis [26]): > 125 µM; MIC (Pichia kudriavzevii [27]): > 125 µM; MIC [28]: 0.98 µM (≈ 0.464 µg/mL) |
| O=C(NC1CCCCC1)Oc1ccccc1C(=O)Nc1ccccc1 | > 500 | 250 (≈ 84.6 µg/mL) | > 500 | > 500 | 500 (≈ 169 µg/mL) | > 500 | > 500 | > 500 | > 500 | 500 (≈ 169 µg/mL) | > 500 | 250 (≈ 84.6 µg/mL) | > 500 | 500 (≈ 169 µg/mL) | > 500 | 500 (≈ 169 µg/mL) | > 500 | > 500 | > 500 | > 500 | MIC (Escherichia coli [21]): > 500 µM; MIC (Candida albicans [22]): > 500 µM; MIC (Klebsiella pneumoniae [23]): > 500 µM; MIC [24]: 500 µM (≈ 169 µg/mL); MIC (Candida albicans [25]): > 500 µM; MIC (Candida tropicalis [26]): > 500 µM; MIC (Pichia kudriavzevii [27]): > 500 µM; MIC [28]: 500 µM (≈ 169 µg/mL) |
| O=C(Nc1ccccc1)Oc1ccc(Cl)cc1C(=O)Nc1ccc(F)cc1 | 3.9 (≈ 1.5 µg/mL) | 7.81 (≈ 3.01 µg/mL) | > 500 | 250 (≈ 96.2 µg/mL) | 250 (≈ 96.2 µg/mL) | > 250 | > 250 | 15.6 (≈ 6.01 µg/mL) | > 250 | 250 (≈ 96.2 µg/mL) | > 250 | 7.81 (≈ 3.01 µg/mL) | 250 (≈ 96.2 µg/mL) | 7.81 (≈ 3.01 µg/mL) | > 250 | 7.81 (≈ 3.01 µg/mL) | > 250 | > 250 | > 250 | 250 (≈ 96.2 µg/mL) | MIC (Escherichia coli [21]): > 500 µM; MIC (Candida albicans [22]): > 250 µM; MIC (Klebsiella pneumoniae [23]): 250 µM (≈ 96.2 µg/mL); MIC [24]: 7.81 µM (≈ 3.01 µg/mL); MIC (Candida albicans [25]): > 250 µM; MIC (Candida tropicalis [26]): > 250 µM; MIC (Pichia kudriavzevii [27]): > 250 µM; MIC [28]: 7.81 µM (≈ 3.01 µg/mL) |
| O=C(NCCc1ccccc1)Oc1ccccc1C(=O)Nc1ccccc1 | 62.5 (≈ 22.5 µg/mL) | 125 (≈ 45.1 µg/mL) | > 500 | > 500 | > 500 | 250 (≈ 90.1 µg/mL) | > 500 | 62.5 (≈ 22.5 µg/mL) | 250 (≈ 90.1 µg/mL) | > 500 | > 500 | 125 (≈ 45.1 µg/mL) | > 500 | 125 (≈ 45.1 µg/mL) | > 500 | 125 (≈ 45.1 µg/mL) | 125 (≈ 45.1 µg/mL) | > 500 | > 500 | > 500 | MIC (Escherichia coli [21]): > 500 µM; MIC (Candida albicans [22]): > 500 µM; MIC (Klebsiella pneumoniae [23]): > 500 µM; MIC [24]: 125 µM (≈ 45.1 µg/mL); MIC (Candida albicans [25]): > 500 µM; MIC (Candida tropicalis [26]): > 500 µM; MIC (Pichia kudriavzevii [27]): 125 µM (≈ 45.1 µg/mL); MIC [28]: 125 µM (≈ 45.1 µg/mL) |
